Assay results from different studies.
Each line is one published result; the experiments were not run side by side.
Read-out: cell growth or viability

Compound	cell line	method	tested at	time	endpoint	result
Cc1nc(Nc2ncc(C(=O)Nc3c(C)cccc3Cl)s2)cc(N2CC[C@H](O)C2)n1	OCI-Ly7	ATP luminescence	10 µM	72 h	inhibition	57%
CCC(=O)NCc1ccc(-c2cnc(C3CN(C(=O)c4ccc(NC(=O)[C@@H]5CC(C)(C)CN5)s4)C3)s2)c2ccccc12	IMR-90	SRB	–	7 days	GI50	> 10 µM
O=c1c2cc(Cl)ccc2nc(-c2ccccc2)n1N=Cc1cccnc1	LLC-PK1	MTT	–	72 h	IC50	326 µM
CC1(C)C[C@H]2[C@H]1CC[C@]1(C)CCC[C@@]2(n2cc(C(=O)Nc3ccc(Cl)cc3)nn2)C1	HT-29	CCK-8	50 µM	–	inhibition	16.8%
C=C(NC(=O)C(=C)NC(=O)c1csc(C2=N[C@@H]3c4csc(n4)[C@H]4NC(=O)c5csc(n5)[C@H]([C@](C)(O)[C@@H](C)O)NC(=O)[C@H]5CSC(=N5)/C(=C/C)NC(=O)[C@H]([C@@H](C)O)NC(=O)c5csc(n5)[C@]3(CC2)NC(=O)[C@H](C)NC(=O)C(=C)NC(=O)[C@H](C)NC(=O)[C@H]([C@@H](C)CC)N[C@@H]2C=Cc3c([C@H](C)O)cc(nc3[C@H]2O)C(=O)O[C@@H]4C)n1)C(N)=O	SQ20B	–	–	–	EC50	0.7 µM
CC1(C)C[C@H]2[C@H]1CC[C@]1(C)CCC[C@@]2(n2cc(C(=O)NCCN)nn2)C1	HT-29	CCK-8	10 µM	–	inhibition	53.4%
O=c1c2cc(Cl)ccc2nc(-c2ccccc2)n1N=Cc1ccc2c(c1)OCO2	LLC-PK1	MTT	–	72 h	IC50	60.2 µM
CC1(C)C[C@H]2[C@H]1CC[C@]1(C)CCC[C@@]2(n2cc(C(=O)O)nn2)C1	HT-29	CCK-8	10 µM	–	inhibition	< 50%
O=c1c2cc(Cl)ccc2nc(-c2ccccc2)n1N=Cc1ccc(Cl)cc1Cl	LLC-PK1	MTT	–	72 h	IC50	264 µM
